The source made the active and inactive calls.
Columns and labels:
Staphylococcus aureus [1] = experiment: Ratio of MIC for Staphylococcus aureus ATCC 29213 after 20 passages to MIC for Staphylococcus aureus ATCC 29213 before 20 passages; format: functional
Summary of the method: (§1)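 The MIC was first measured by broth microdilution. Cells grown at MIC/2 were then carried into a fresh MIC assay after each 24 h, repeated over 20 serial passages. Norfloxacin (S. aureus) and colistin (E. coli) served as control antibiotics. Resistance was defined as a >4-fold rise over the original MIC.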

Staphylococcus aureus [2] = experiment: Bactericidal activity against Staphylococcus aureus ATCC 29213 at 6 times MIC after 6 hrs by time-kill assay; format: functional, organism-based
Summary of the method: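 An overnight culture was diluted 1:10,000 in MHB and grown at 37 °C and 225 rpm for 2 h or 5 h. It was then challenged in tubes at 6× and 8× MIC, with vancomycin (6 µg/mL) as comparator. At intervals, aliquots were pelleted, resuspended in PBS, and tenfold dilutions plated on MHA overnight at 37 °C to give CFU/mL. Biological replicates were run.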

Staphylococcus aureus [3] = experiment: Antibacterial activity against Staphylococcus aureus ATCC 29213 after 16 to 20 hrs by broth microdilution method; format: functional
Summary of the method: (§2)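 Broth microdilution per CLSI. Bacteria grown 4-6 h (about 10⁸ CFU/mL), then diluted to about 10⁶ CFU/mL. Medium: Mueller-Hinton broth, except Luria-Bertani broth for E. coli. Compounds in sterile water, twofold series 256-0.5 µg/mL, mixed 1:1 with inoculum, 37 °C for 16-20 h. MIC is the lowest concentration without visible growth. Duplicate wells; experiment repeated at least twice.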

Enterococcus faecalis = experiment: Antibacterial activity against Enterococcus faecalis ATCC 29212 after 16 to 20 hrs by broth microdilution method; format: functional; summary of the method: as §2
Escherichia coli [4] = experiment: Antibacterial activity against Escherichia coli ATCC 25922 after 16 to 20 hrs by broth microdilution method; format: functional; summary of the method: as §2
Salmonella enterica = experiment: Antibacterial activity against Salmonella enterica ATCC 13076 after 16 to 20 hrs by broth microdilution method; format: functional; summary of the method: as §2
[5] = Hemolytic activity in sheep RBC after 1 hr; format: ADME, cell-based, Ovis aries, Erythrocyte; settings: sheep red blood cells (erythrocytes)
Summary of the method: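 Sheep red blood cells (150 µL suspension) mixed with 50 µL of compound dilutions (5120-10 µg/mL), 1 h at 37 °C, then centrifuged. Supernatant read at 540 nm. Percent hemolysis calculated relative to RBC-only control (0%) and 0.1% Triton X-100 (100%).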

Staphylococcus aureus [6] = experiment: Antibacterial activity against methicillin-resistant Staphylococcus aureus clinical isolate 1105183 cono7 after 16 to 20 hrs by broth microdilution method; format: functional
Summary of the method: (§3)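 CLSI broth microdilution in Mueller-Hinton broth. A 4-6 h culture was diluted to about 10⁶ CFU/mL and mixed 1:1 with compound dilutions prepared at 256 to 0.5 µg/mL from aqueous stocks. Plates were incubated at 37 °C for 16-20 h and read visually for MIC. Each concentration was run in duplicate, and the experiment was repeated at least twice. Vancomycin and meropenem were comparators.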

Staphylococcus aureus [7] = experiment: Antibacterial activity against methicillin-resistant Staphylococcus aureus clinical isolate 20130911034sau after 16 to 20 hrs by broth microdilution method; format: functional; summary of the method: as §3
Staphylococcus aureus [8] = experiment: Antibacterial activity against methicillin-resistant Staphylococcus aureus clinical isolate 0831010 after 16 to 20 hrs by broth microdilution method; format: functional; summary of the method: as §3
Staphylococcus aureus [9] = experiment: Antibacterial activity against methicillin-resistant Staphylococcus aureus clinical isolate 1104060 after 16 to 20 hrs by broth microdilution method; format: functional; summary of the method: as §3
Staphylococcus aureus [10] = experiment: Antibacterial activity against methicillin-resistant Staphylococcus aureus clinical isolate 20131012632sau after 16 to 20 hrs by broth microdilution method; format: functional; summary of the method: as §3
Staphylococcus aureus [11] = experiment: Antibacterial activity against methicillin-resistant Staphylococcus aureus clinical isolate 1207007 after 16 to 20 hrs by broth microdilution method; format: functional; summary of the method: as §3
Staphylococcus aureus [12] = experiment: Antibacterial activity against methicillin-resistant Staphylococcus aureus clinical isolate 1-may after 16 to 20 hrs by broth microdilution method; format: functional; summary of the method: as §3
Staphylococcus aureus [13] = experiment: Antibacterial activity against methicillin-resistant Staphylococcus aureus clinical isolate 0906202 after 16 to 20 hrs by broth microdilution method; format: functional; summary of the method: as §3
Staphylococcus aureus [14] = experiment: Antibacterial activity against methicillin-resistant Staphylococcus aureus clinical isolate 1208143 after 16 to 20 hrs by broth microdilution method; format: functional; summary of the method: as §3
Klebsiella pneumoniae [15] = experiment: Antibacterial activity against drug-resistant carbapenemase producing Klebsiella pneumoniae clinical isolate KP-14-8 after 16 to 20 hrs by broth microdilution method; format: functional; summary of the method: as §3
Klebsiella pneumoniae [16] = experiment: Antibacterial activity against drug-resistant carbapenemase producing Klebsiella pneumoniae clinical isolate KP-13-45 after 16 to 20 hrs by broth microdilution method; format: functional; summary of the method: as §3
Klebsiella pneumoniae [17] = experiment: Antibacterial activity against drug-resistant carbapenemase producing Klebsiella pneumoniae clinical isolate KP-14-3 after 16 to 20 hrs by broth microdilution method; format: functional; summary of the method: as §3
Klebsiella pneumoniae [18] = experiment: Antibacterial activity against drug-resistant carbapenemase producing Klebsiella pneumoniae clinical isolate KP-14-1 after 16 to 20 hrs by broth microdilution method; format: functional; summary of the method: as §3
Klebsiella pneumoniae [19] = experiment: Antibacterial activity against drug-resistant carbapenemase producing Klebsiella pneumoniae clinical isolate KP-14-4 after 16 to 20 hrs by broth microdilution method; format: functional; summary of the method: as §3
Klebsiella pneumoniae [20] = experiment: Antibacterial activity against drug-resistant carbapenemase producing Klebsiella pneumoniae clinical isolate KP-13-54 after 16 to 20 hrs by broth microdilution method; format: functional; summary of the method: as §3
Klebsiella pneumoniae [21] = experiment: Antibacterial activity against drug-resistant carbapenemase producing Klebsiella pneumoniae clinical isolate KP-14-2 after 16 to 20 hrs by broth microdilution method; format: functional; summary of the method: as §3
Klebsiella pneumoniae [22] = experiment: Antibacterial activity against drug-resistant carbapenemase producing Klebsiella pneumoniae clinical isolate EC-13-23 after 16 to 20 hrs by broth microdilution method; format: functional; summary of the method: as §3
Klebsiella pneumoniae [23] = experiment: Antibacterial activity against drug-resistant carbapenemase producing Klebsiella pneumoniae clinical isolate KP-14-5 after 16 to 20 hrs by broth microdilution method; format: functional; summary of the method: as §3
Klebsiella pneumoniae [24] = experiment: Antibacterial activity against drug-resistant carbapenemase producing Klebsiella pneumoniae clinical isolate KP-13-55 after 16 to 20 hrs by broth microdilution method; format: functional; summary of the method: as §3
Klebsiella pneumoniae [25] = experiment: Antibacterial activity against drug-resistant carbapenemase producing Klebsiella pneumoniae clinical isolate KP-14-45 after 16 to 20 hrs by broth microdilution method; format: functional; summary of the method: as §3
Klebsiella pneumoniae [26] = experiment: Antibacterial activity against drug-resistant carbapenemase producing Klebsiella pneumoniae clinical isolate KP-14-18 after 16 to 20 hrs by broth microdilution method; format: functional; summary of the method: as §3
Escherichia coli [27] = experiment: Antibacterial activity against drug-resistant NDM1 producing Escherichia coli clinical isolate EC-13-49 after 16 to 20 hrs by broth microdilution method; format: functional; summary of the method: as §3
Escherichia coli [28] = experiment: Antibacterial activity against drug-resistant NDM1 producing Escherichia coli clinical isolate Ecl-14-58 after 16 to 20 hrs by broth microdilution method; format: functional; summary of the method: as §3
Escherichia coli [29] = experiment: Antibacterial activity against drug-resistant NDM1 producing Escherichia coli clinical isolate KP-13-58 after 16 to 20 hrs by broth microdilution method; format: functional; summary of the method: as §3
Escherichia coli [30] = experiment: Antibacterial activity against drug-resistant NDM1 producing Escherichia coli clinical isolate Ecl-13-62 after 16 to 20 hrs by broth microdilution method; format: functional; summary of the method: as §3
Escherichia coli [31] = experiment: Antibacterial activity against drug-resistant NDM1 producing Escherichia coli clinical isolate EC-14-54 after 16 to 20 hrs by broth microdilution method; format: functional; summary of the method: as §3
Escherichia coli [32] = experiment: Antibacterial activity against drug-resistant NDM1 producing Escherichia coli clinical isolate Ecl-14-59 after 16 to 20 hrs by broth microdilution method; format: functional; summary of the method: as §3
Escherichia coli [33] = experiment: Antibacterial activity against drug-resistant NDM1 producing Escherichia coli clinical isolate EA-14-61 after 16 to 20 hrs by broth microdilution method; format: functional; summary of the method: as §3
Escherichia coli [34] = experiment: Antibacterial activity against drug-resistant NDM1 producing Escherichia coli clinical isolate Ecl-14-56 after 16 to 20 hrs by broth microdilution method; format: functional; summary of the method: as §3
Escherichia coli [35] = experiment: Antibacterial activity against drug-resistant NDM1 producing Escherichia coli clinical isolate 1460 after 16 to 20 hrs by broth microdilution method; format: functional; summary of the method: as §3
Escherichia coli [36] = experiment: Antibacterial activity against drug-resistant NDM1 producing Escherichia coli clinical isolate SM-15-84 after 16 to 20 hrs by broth microdilution method; format: functional; summary of the method: as §3
Escherichia coli [37] = experiment: Antibacterial activity against drug-resistant NDM1 producing Escherichia coli clinical isolate CF-15-61 after 16 to 20 hrs by broth microdilution method; format: functional; summary of the method: as §3
Escherichia coli [38] = experiment: Antibacterial activity against drug-resistant NDM1 producing Escherichia coli clinical isolate CF-13-61 after 16 to 20 hrs by broth microdilution method; format: functional; summary of the method: as §3
Staphylococcus aureus [39] = experiment: Induction of cytoplasmic membrane depolarization in Staphylococcus aureus ATCC 29213 at 10 to 20 ug/ml measured every 2 mins for 12 mins by DiSC35 dye-based fluorescence assay; format: functional, organism-based
Summary of the method: (§4)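 Mid-log cells (~10⁸ CFU/mL) were suspended in PBS (S. aureus) or HEPES/glucose/KCl with EDTA (E. coli). They were preloaded with DiSC3(5) for 30 min (S. aureus) or 40 min (E. coli), and baseline fluorescence was read for 8 min. Compound was added to 20 µg/mL final, and fluorescence (ex 622/em 670 nm) was read every 2 min for 12 min. Water served as control.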

Escherichia coli [40] = experiment: Induction of cytoplasmic membrane depolarization in Escherichia coli ATCC 25922 at 10 to 20 ug/ml measured every 2 mins for 12 mins by DiSC35 dye-based fluorescence assay; format: functional, organism-based; summary of the method: as §4
Staphylococcus aureus [41] = experiment: Induction of inner membrane permeabilization in Staphylococcus aureus ATCC 29213 at 10 to 20 ug/ml measured every 2 mins for 12 mins by propidium iodide staining-based fluorescence assay; format: functional, organism-based
Summary of the method: (§5)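 Mid-log cells (~10⁸ CFU/mL) were suspended in PBS (S. aureus) or HEPES/glucose/KCl (E. coli). They were preincubated with propidium iodide for 30 min (S. aureus) or 40 min (E. coli), and baseline fluorescence was read for 8 min. Compound was added to 20 µg/mL final, and fluorescence (ex 535/em 617 nm) was read every 2 min for 12 min.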

Escherichia coli [42] = experiment: Induction of inner membrane permeabilization in Escherichia coli ATCC 25922 at 10 to 20 ug/ml measured every 2 mins for 12 mins by propidium iodide staining-based fluorescence assay; format: functional, organism-based; summary of the method: as §5
Escherichia coli [43] = experiment: Ratio of MIC for Escherichia coli ATCC 25922 after 20 passages to MIC for Escherichia coli ATCC 25922 before 20 passages; format: functional, organism-based; summary of the method: as §1

CCn1cc(C(=O)O)c(=O)c2cc(F)c(N3CCNCC3)cc21 [NORFLOXACIN]
256: Ratio (Staphylococcus aureus [1])

CN[C@H](CC(C)C)C(=O)N[C@H]1C(=O)N[C@@H](CC(N)=O)C(=O)N[C@H]2C(=O)N[C@H]3C(=O)N[C@H](C(=O)N[C@H](C(=O)O)c4cc(O)cc(O)c4-c4cc3ccc4O)[C@H](O)c3ccc(c(Cl)c3)Oc3cc2cc(c3O[C@@H]2O[C@H](CO)[C@@H](O)[C@H](O)[C@H]2O[C@H]2C[C@](C)(N)[C@H](O)[C@H](C)O2)Oc2ccc(cc2Cl)[C@H]1O
inactive: Activity (Staphylococcus aureus [2])

CCCCCCCC[N+](C)(C)CC(=O)Nc1ccc(C(=O)/C=C/c2ccc(OC)cc2)cc1.[Cl-]
active: Activity (Staphylococcus aureus [39]) | Activity (Escherichia coli [40]) | Activity (Staphylococcus aureus [41]) | Activity (Escherichia coli [42])
16 mg/L: MIC (Klebsiella pneumoniae [24]) | MIC (Klebsiella pneumoniae [25]) | MIC (Klebsiella pneumoniae [26]) | MIC (Escherichia coli [36])
2 mg/L: MIC (Enterococcus faecalis) | MIC (Klebsiella pneumoniae [21])
0.5 mg/L: MIC (Staphylococcus aureus [8]) | MIC (Staphylococcus aureus [11])
32 mg/L: MIC (Escherichia coli [38])
124 µg/mL: HC50 at 1 h [5]
8 mg/L: MIC (Staphylococcus aureus [9]) | MIC (Klebsiella pneumoniae [15]) | MIC (Klebsiella pneumoniae [16]) | MIC (Klebsiella pneumoniae [17]) | MIC (Klebsiella pneumoniae [18]) | MIC (Klebsiella pneumoniae [20]) | MIC (Klebsiella pneumoniae [22]) | MIC (Klebsiella pneumoniae [23]) | MIC (Escherichia coli [28]) | MIC (Escherichia coli [30]) | MIC (Escherichia coli [32]) | MIC (Escherichia coli [33]) | MIC (Escherichia coli [34]) | MIC (Escherichia coli [35]) | MIC (Escherichia coli [37])
1 mg/L: MIC (Staphylococcus aureus [3]) | MIC (Staphylococcus aureus [6]) | MIC (Staphylococcus aureus [7]) | MIC (Staphylococcus aureus [12]) | MIC (Staphylococcus aureus [13]) | MIC (Staphylococcus aureus [14]) | MIC (Escherichia coli [29])
4 mg/L: MIC (Escherichia coli [4]) | MIC (Salmonella enterica) | MIC (Staphylococcus aureus [10]) | MIC (Klebsiella pneumoniae [19]) | MIC (Escherichia coli [27]) | MIC (Escherichia coli [31])

COLISTIN
32: Ratio (Escherichia coli [43])

Reference: ChEMBL document CHEMBL4138242, “Synthesis and antibacterial evaluation of novel cationic chalcone derivatives possessing broad spectrum antibacterial activity” (Eur J Med Chem, 2018)
